# Publication PMC6118327 (Biochimica et biophysica acta. Biomembranes, 2017)
# Substitutions are numbered along the chain they refer to. “And” between values parts separate entries of the source, which are not always exact repeats. Equal values may be shown once.
# Key:
# Format in all cases: biochemical
# mUCP3R84Q = molecular target: T1, mUCP3R84Q (Mus musculus, UniProt P56501, R84Q); test: Relative conductance of UCP3 mutant in planar bilayer membranes; settings: 3 mM ammonium-phosphate-dibasic; 15 mol% AA
# T1 sequence (P56501 1-308 R84Q): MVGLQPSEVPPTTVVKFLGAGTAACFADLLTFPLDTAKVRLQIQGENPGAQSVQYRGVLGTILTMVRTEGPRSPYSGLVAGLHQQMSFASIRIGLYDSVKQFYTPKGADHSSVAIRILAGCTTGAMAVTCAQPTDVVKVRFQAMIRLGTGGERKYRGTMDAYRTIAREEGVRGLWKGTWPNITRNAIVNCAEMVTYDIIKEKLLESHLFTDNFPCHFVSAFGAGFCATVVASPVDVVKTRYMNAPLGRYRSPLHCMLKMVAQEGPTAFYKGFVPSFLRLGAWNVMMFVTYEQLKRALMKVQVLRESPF
# Summary of the method: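 Arginine point mutants made by site-directed mutagenesis, expressed in E. coli Rosetta and reconstituted like wild type. Planar DOPC/DOPE/CL (45:45:10) bilayers carried 15 mol% AA; buffer pH 7.35, 32°C. Relative conductance compared with wild type after nucleotide addition: UCP1 mutants 5 mM ATP, ADP or AMP; UCP3 mutant 2 mM ATP, 4 mM ADP or 8 mM AMP. Mean ± SD, ≥3 experiments.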
# mUCP3 R184T = molecular target: T2, mUCP3 R184T (Mus musculus, UniProt P56501, R184T); test: Relative conductance of UCP3 mutant in planar bilayer membranes; settings: 3 mM ammonium-phosphate-dibasic; 15 mol% AA
# T2 sequence (P56501 1-308 R184T): T1 sequence (P56501 1-308 R84Q) with Q84R, R184T
# mUCP1 = molecular target: T3, mUCP1 (Mus musculus, UniProt P12242); settings: 15 mol% AA, curve fitting
# T3 sequence (P12242 1-307): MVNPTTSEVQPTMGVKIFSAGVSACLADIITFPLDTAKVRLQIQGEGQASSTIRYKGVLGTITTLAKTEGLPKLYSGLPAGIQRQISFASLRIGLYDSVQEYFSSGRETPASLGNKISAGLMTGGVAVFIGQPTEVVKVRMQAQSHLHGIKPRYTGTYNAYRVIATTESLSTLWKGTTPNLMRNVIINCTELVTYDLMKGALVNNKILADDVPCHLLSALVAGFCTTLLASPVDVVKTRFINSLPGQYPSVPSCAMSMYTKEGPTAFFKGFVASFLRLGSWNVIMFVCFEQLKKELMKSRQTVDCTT
# Summary of the method: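 Inclusion-body mouse protein reconstituted into DOPC/DOPE/CL (45:45:10) proteoliposomes. Planar bilayers made at 1.5 mg/ml lipid, AA 10 or 15 mol% in the lipid solution, sulfate/MES/Tris/EGTA buffer pH 7.35, 32°C. I/V swept −50 to +50 mV; G at zero voltage from linear fit, normalised to AA-only and UCP+AA membranes. Titrations of nucleotides or phosphate fitted by four-parameter logistic for IC50 and maximum inhibition. AA comparison used 1 mM ATP, 2 mM ADP, 2 mM AMP. Mean ± SD, ≥3 experiments.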
# mUCP3 R278L = molecular target: T4, mUCP3 R278L (Mus musculus, UniProt P56501, R278L); test: Relative conductance of UCP3 mutant in planar bilayer membranes; settings: 3 mM ammonium-phosphate-dibasic; 15 mol% AA
# T4 sequence (P56501 1-308 R278L): T1 sequence (P56501 1-308 R84Q) with Q84R, R278L
# mUCP3 = molecular target: T5, mUCP3 (Mus musculus, UniProt P56501); settings: 15 mol% AA
# T5 sequence (P56501 1-308): T1 sequence (P56501 1-308 R84Q) with Q84R
# Summary of the method: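 Recombinant mouse protein reconstituted into DOPC/DOPE/CL (45:45:10) liposomes. Bilayers formed at 1.5 mg/ml lipid, 6 μg protein/mg lipid, AA 10 or 15 mol%. Run in 50 mM Na₂SO₄/10 mM MES/10 mM Tris/0.6 mM EGTA, pH 7.35, 32°C. I/V recorded −50 to +50 mV, including with 2 mM ATP. G from linear fit at 0 mV gives relative conductance. IC50 and maximum inhibition come from a four-parameter logistic fit. AA-dependence tested at 1 mM ATP, 2 mM ADP, 5 mM AMP. Mean ± SD, ≥3 experiments.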
smiles,measurement,setting,value
"O=P(O)(O)O [Pi, inorganic phosphate]",effect of mutation on inhibition by phosphate,mUCP3R84Q,none of the arginine mutations had any effect
same,effect of mutation on inhibition by phosphate,mUCP3 R184T,none of the arginine mutations had any effect
same,IC50 of mUCP1 inhibition by Pi compared with mUCP3,mUCP1,similar
same,maximum inhibition of mUCP1 by Pi compared with mUCP3,mUCP1,similar
same,effect of mutation on inhibition by phosphate,mUCP3 R278L,none of the arginine mutations had any effect
same,maximum inhibition of mUCP3 by Pi,mUCP3; curve fitting,~ 60%
same,extent of inhibition at high inhibitor concentration,"mUCP3; DOPC/DOPE/CL membranes, pH 7.35, 32°C",only partial inhibition
same,IC50,"mUCP3; read-out: IC50 of Pi inhibition, curve fitting",~1000 µM and 1000 µM
